# Experimental data from different studies.
# Lines come from different studies, so protocols differ.
# Oprk1: Kappa-type opioid receptor (Oprk1, Mus musculus, UniProt P33534)
# SLC6A2: Sodium-dependent noradrenaline transporter (SLC6A2, Homo sapiens, UniProt P23975)
# MPO: Myeloperoxidase (MPO, Homo sapiens, UniProt P05164)
Structure (SMILES),target,assay,system,conditions,inhibition [%]
CC(C)[C@@H](CN1CCc2ccccc2C1)NC(=O)C=Cc1ccccc1,Oprk1,"ligand displacement, radioligand",,10 µM,22.7
C#Cc1cc(-c2cc(Nc3nc(N[C@@H](C)c4ccc(F)cn4)ncc3Cl)n[nH]2)ccc1C=O,"Interferon-induced, double-stranded RNA-activated protein kinase (EIF2AK2, Homo sapiens, UniProt P19525)","enzyme activity, inhibitor",,0.2 µM,7.44
CC(C)[C@@H](CN1CCc2ccccc2C1)NC(=O)c1cccc(-c2ccccc2)c1,Oprk1,"ligand displacement, radioligand",,10 µM,66
COc1ccc(C(=O)NC2CCCc3c2[nH]c2c(Cl)cccc32)cc1OC (stereo not shown),"Cysteinyl leukotriene receptor 1 (CYSLTR1, Homo sapiens, UniProt Q9Y271)","calcium signal, antagonist",HEK293,33 µM,~41
Cc1cc(O)c(-c2ccc([C@@H](C)CN(C)C)cc2)c2c1[nH]c(=O)c1sccc12,"RPS6KC1 (Homo sapiens, UniProt Q96S38)","cell-free assay, inhibitor",,"0.1 µM, lysate",5.19
CCOC(=O)[C@@]12C[C@@H]1[C@@H](n1cnc3c(NCCCCCCc4ccccc4)nc(C#Cc4ccc(Cl)s4)nc31)[C@H](O)[C@@H]2O,SLC6A2,"ligand displacement, radioligand",,10 µM,83
NC/C(=C\F)COc1cccc(Cn2c(=S)[nH]c(=O)c3[nH]cnc32)c1,MPO,"enzyme activity, inhibitor, fluorescence",,0.3704 µM,98.6
CC(C)[C@@H](CN1CCc2ccccc2C1)NC(=O)c1cccc(-c2ccc(F)cc2)c1,Oprk1,"ligand displacement, radioligand",,10 µM,63.9
CC(C)OCCn1c(=S)[nH]c(=O)c2[nH]ccc21,MPO,"enzyme activity, inhibitor, fluorescence",,0.3704 µM,96.2
CCOC(=O)[C@@]12C[C@@H]1[C@@H](n1cnc3c(NCCCCCCc4ccccc4)nc(I)nc31)[C@H](O)[C@@H]2O,SLC6A2,"ligand displacement, radioligand",,10 µM,52
CC(C)[C@H](CN1CCc2ccccc2C1)NC(=O)c1ccc(F)cc1,Oprk1,"ligand displacement, radioligand",,10 µM,88.7
N#CC[C@@]12C[C@@H]1[C@@H](n1cnc3c(Nc4ccccc4)nc(I)nc31)[C@H](O)[C@@H]2O,SLC6A2,"ligand displacement, radioligand",,10 µM,20
CC(C)[C@H](CN1CCc2ccccc2C1)NC(=O)c1c(Cl)cncc1Cl,Oprk1,"ligand displacement, radioligand",,10 µM,69.4
CCOC(=O)[C@@]12C[C@@H]1[C@@H](n1cnc3c(NCCCCCc4ccccc4)nc(C#Cc4ccccc4)nc31)[C@H](O)[C@@H]2O,SLC6A2,"transporter uptake, inhibitor, radiometric",HEK293,10 µM,1
Cc1cc(F)cc2c(CCC(=O)N[C@@H]3C(=O)NC[C@H]3O)c(-c3ccc(F)cc3)[nH]c12,"Neuronal acetylcholine receptor; alpha3/beta4 (Homo sapiens, UniProt P30926+P32297)",cell-free assay,,10 µM,-4
OC[C@@]12C[C@@H]1[C@@H](n1cnc3c(NCCCCCCc4ccccc4)nc(I)nc31)[C@H](O)[C@@H]2O,SLC6A2,"ligand displacement, radioligand",,10 µM,52
COc1ccc(Cl)cc1-c1cc(=O)[nH]c(=S)n1CC(N)=O,MPO,"enzyme activity, inhibitor, fluorescence",,30 µM,98.3
CC(C)[C@H](CN1CCc2ccccc2C1)NC(=O)c1ccc([N+](=O)[O-])s1,Oprk1,"ligand displacement, radioligand",,10 µM,64.5
CCOC(=O)[C@@]12C[C@@H]1[C@@H](n1cnc3c(Nc4ccccc4)nc(C#Cc4ccc(Cl)s4)nc31)[C@H](O)[C@@H]2O,SLC6A2,"ligand displacement, radioligand",,10 µM,78
